Measurements gathered from unrelated publications.
Each line is one published result; the experiments were not run side by side. In brackets after ≈: the same amount, converted by molar mass.

| SMILES | method | matrix | time | pH | temperature | measurement | result |
| --- | --- | --- | --- | --- | --- | --- | --- |
| CC[C@H](C)[C@H](NC(=O)[C@H](Cc1ccccc1)NC(=O)[C@H](Cc1ccc(O)cc1)NC(=O)[C@@H]1CCCN1C(=O)[C@H](N)CCCCN)C(=O)N1CCC[C@H]1C(=O)N[C@@H](CC(C)C)C(=O)NCC(=O)N[C@H](CCCCN)C(=O)NCC(=O)N[C@@H](CCC(=O)O)C(=O)N[C@H](C(=O)N[C@@H](CC(N)=O)C(=O)N[C@@H](CC(C)C)[C@@H](O)CC(=O)N[C@H](C(=O)N[C@@H](C)C(=O)N[C@@H](CCC(=O)O)C(=O)N1CCC[C@@H]1C(=O)N[C@@H](CCCCNC(=O)CCC(=O)O[C@H]1CC[C@@]2(C)C(=CC[C@H]3[C@@H]4CC[C@H]([C@H](C)CCCC(C)C)[C@@]4(C)CC[C@@H]32)C1)C(N)=O)C(C)C)C(C)C |  | aqueous buffer |  | pH 6.5 |  | thermodynamic solubility | 951 µg/mL |
| Brc1ccccc1CNc1nc(NCc2ccccc2)c2ccccc2n1 |  | aqueous buffer |  | pH 6.2 |  | solubility | 0.24 µg/mL (≈ 0.572 µM) |
| CC(=O)N[C@@H](CCCNC(=N)N)C(=O)N[C@H]1CSSC[C@@H](C(=O)N[C@H](C(N)=O)[C@@H](C)O)NC(=O)[C@H](CCCNC(=N)N)NC(=O)[C@H](Cc2c[nH]cn2)NC(=O)[C@H](C)NC(=O)CNC(=O)[C@H](Cc2c[nH]c3ccccc23)NC(=O)[C@H](CC(=O)O)NC(=O)[C@H](CCC(N)=O)NC(=O)[C@H](Cc2cn(C)c3ccccc23)NC(=O)[C@H](C(C)C)NC1=O | absorbance | water |  |  |  | thermodynamic solubility | > 1000 µM |
| CC(=O)Nc1cc(Nc2cc(NC3CC3)n3ncc(C#N)c3n2)ccc1N(C)[C@H]1CCOC1 | shake flask | PBS | 24 h | pH 7.4 | 22 °C | kinetic solubility | 21 µg/mL (≈ 47 µM) |
| CCCn1nc(C(=O)N2CCCCC2)c2c1CCC(N(C)Cc1ccc(F)cc1)C2 (centres unmarked) |  | PBS | 16 h | pH 7.4 |  | thermodynamic solubility | 2400 µM |
| CC(=O)Oc1ccccc1C(=O)O |  | aqueous buffer | 72 h | pH 6.8 | 37 °C | thermodynamic solubility | 158000 µg/mL |
| Brc1cccc(Nc2nc(NCc3ccccc3)c3ccccc3n2)c1 |  | aqueous buffer |  | pH 7.4 |  | solubility | < 0.01 µg/mL |
| CC[C@H](C)[C@H](NC(=O)[C@@H](CCCCN)NC(=O)[C@H](Cc1ccc(O)cc1)NC(=O)[C@@H]1CCCN1C(=O)[C@@H](N)Cc1ccc(O)cc1)C(=O)N1CCC[C@H]1C(=O)N[C@@H](CC(C)C)C(=O)NCC(=O)N[C@H](CCCCN)C(=O)NCC(=O)N[C@@H](CCC(=O)O)C(=O)N[C@H](C(=O)N[C@@H](CC(N)=O)C(=O)N[C@@H](CC(C)C)[C@@H](O)CC(=O)N[C@H](C(=O)N[C@@H](C)C(=O)N[C@@H](CCC(=O)O)C(=O)N1CCC[C@@H]1C(=O)N[C@@H](CCCCNC(=O)CCC(=O)O[C@H]1CC[C@@]2(C)C(=CC[C@H]3[C@@H]4CC[C@H]([C@H](C)CCCC(C)C)[C@@]4(C)CC[C@@H]32)C1)C(N)=O)C(C)C)C(C)C |  | aqueous buffer |  | pH 6.5 |  | thermodynamic solubility | > 2440 µg/mL |
| Brc1cccc2c(NCc3ccccc3)nc(NCc3ccccc3)nc12 |  | aqueous buffer |  | pH 5 |  | solubility | 0.42 µg/mL (≈ 1 µM) |
| CC(=O)N[C@@H](CCCNC(=N)N)C(=O)N[C@H]1CSSC[C@@H](C(=O)N[C@H](C(N)=O)[C@@H](C)O)NC(=O)[C@H](CCCNC(=N)N)NC(=O)[C@H](Cc2c[nH]cn2)NC(=O)[C@H](C)NC(=O)CNC(=O)[C@H](Cc2c[nH]c3ccccc23)NC(=O)[C@H](CC(=O)O)NC(=O)[C@H](CCC(N)=O)NC(=O)[C@H](Cc2c[nH]c3ccccc23)NC(=O)[C@H](C(C)C)NC1=O | absorbance | water |  |  |  | thermodynamic solubility | > 1000 µM |
| CC[C@H](C)[C@H](NC(=O)[C@H](Cc1ccccc1)NC(=O)[C@@H](CCCCN)NC(=O)[C@@H]1CCCN1C(=O)[C@@H](N)Cc1ccc(O)cc1)C(=O)N1CCC[C@H]1C(=O)N[C@@H](CC(C)C)C(=O)NCC(=O)N[C@H](CCCCN)C(=O)NCC(=O)N[C@@H](CCC(=O)O)C(=O)N[C@H](C(=O)N[C@@H](CC(N)=O)C(=O)N[C@@H](CC(C)C)[C@@H](O)CC(=O)N[C@H](C(=O)N[C@@H](C)C(=O)N[C@@H](CCC(=O)O)C(=O)N1CCC[C@@H]1C(=O)N[C@@H](CCCCNC(=O)CCC(=O)O[C@H]1CC[C@@]2(C)C(=CC[C@H]3[C@@H]4CC[C@H]([C@H](C)CCCC(C)C)[C@@]4(C)CC[C@@H]32)C1)C(N)=O)C(C)C)C(C)C |  | aqueous buffer |  | pH 6.5 |  | thermodynamic solubility | > 3000 µg/mL |
| COc1cccc2c(NCc3ccccc3)nc(-n3c(=O)oc4ccccc43)nc12 |  | aqueous buffer |  | pH 6.2 |  | solubility | < 0.01 µg/mL |
| CC[C@H](C)[C@H](NC(=O)[C@H](Cc1ccccc1)NC(=O)[C@H](Cc1ccc(O)cc1)NC(=O)[C@@H](CCCCN)NC(=O)[C@@H](N)Cc1ccc(O)cc1)C(=O)N1CCC[C@H]1C(=O)N[C@@H](CC(C)C)C(=O)NCC(=O)N[C@H](CCCCN)C(=O)NCC(=O)N[C@@H](CCC(=O)O)C(=O)N[C@H](C(=O)N[C@@H](CC(N)=O)C(=O)N[C@@H](CC(C)C)[C@@H](O)CC(=O)N[C@H](C(=O)N[C@@H](C)C(=O)N[C@@H](CCC(=O)O)C(=O)N1CCC[C@@H]1C(=O)N[C@@H](CCCCNC(=O)CCC(=O)O[C@H]1CC[C@@]2(C)C(=CC[C@H]3[C@@H]4CC[C@H]([C@H](C)CCCC(C)C)[C@@]4(C)CC[C@@H]32)C1)C(N)=O)C(C)C)C(C)C |  | aqueous buffer |  | pH 6.5 |  | thermodynamic solubility | < 1 µg/mL |
| COc1ccc(C2CC(=O)c3c(O)cc(O)cc3O2)cc1O (centres unmarked) | shake flask | aqueous buffer | 24 h | pH 5 | 25 °C | thermodynamic solubility | 9.33 µg/mL |
